The target of the assay is T1, Sterol regulatory element-binding protein 2 (Homo sapiens, UniProt Q12772).
T1 sequence (Q12772 whole entry): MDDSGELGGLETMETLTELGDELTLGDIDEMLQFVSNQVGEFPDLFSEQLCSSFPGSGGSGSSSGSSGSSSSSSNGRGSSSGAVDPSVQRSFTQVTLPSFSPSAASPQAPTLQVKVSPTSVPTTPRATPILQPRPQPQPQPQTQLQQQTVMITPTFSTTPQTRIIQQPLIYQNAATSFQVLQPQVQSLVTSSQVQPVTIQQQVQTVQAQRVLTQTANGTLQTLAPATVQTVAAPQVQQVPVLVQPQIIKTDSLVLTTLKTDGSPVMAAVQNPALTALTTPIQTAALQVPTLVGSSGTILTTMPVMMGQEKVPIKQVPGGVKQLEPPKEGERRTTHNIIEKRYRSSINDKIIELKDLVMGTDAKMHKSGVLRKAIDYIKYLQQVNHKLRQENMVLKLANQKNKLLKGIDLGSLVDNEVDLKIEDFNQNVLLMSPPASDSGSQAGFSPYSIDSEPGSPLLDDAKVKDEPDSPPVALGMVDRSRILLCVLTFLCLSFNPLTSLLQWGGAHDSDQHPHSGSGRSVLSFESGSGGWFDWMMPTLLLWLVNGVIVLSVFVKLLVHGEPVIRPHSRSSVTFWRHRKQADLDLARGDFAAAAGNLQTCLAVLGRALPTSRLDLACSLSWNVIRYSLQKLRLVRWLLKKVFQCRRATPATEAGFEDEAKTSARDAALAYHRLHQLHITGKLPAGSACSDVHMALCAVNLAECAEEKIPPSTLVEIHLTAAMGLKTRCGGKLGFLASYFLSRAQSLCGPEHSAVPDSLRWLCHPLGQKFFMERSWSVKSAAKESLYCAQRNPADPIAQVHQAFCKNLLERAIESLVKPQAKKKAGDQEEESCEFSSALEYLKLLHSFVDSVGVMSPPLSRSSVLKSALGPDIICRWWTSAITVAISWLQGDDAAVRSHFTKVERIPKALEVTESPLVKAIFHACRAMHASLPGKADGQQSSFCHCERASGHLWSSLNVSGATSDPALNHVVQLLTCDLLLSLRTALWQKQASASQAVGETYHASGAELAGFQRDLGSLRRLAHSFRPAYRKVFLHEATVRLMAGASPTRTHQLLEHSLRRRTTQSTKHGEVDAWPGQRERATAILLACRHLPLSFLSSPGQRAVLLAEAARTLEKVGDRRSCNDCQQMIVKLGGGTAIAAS
As to the kind of experiment: Inhibition of SREBP2 in human HepG2 cells assessed as reduction of PCSK9 secretion after 16 hrs by ELISA. The method in brief:
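HepG2 cells treated with compound; secreted PCSK9 in culture supernatants measured with a human-specific PCSK9 ELISA.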
For orientation: In an ELISA, binding on a coated surface is turned into a signal by an enzyme label.

A word on the IC50: it is the concentration needed to halve the response being measured. As to `CC/C=C\C/C=C\C/C=C\C/C=C\C/C=C\CCCC(=O)NCCNC(=O)c1cccnc1`, the IC50 was found to be 17 µM.

The record behind these values is BindingDB's records for doi:10.1021/acs.jmedchem.5b01961 (Catabasis Pharmaceuticals, 2016).
